{"source": "ChEMBL document CHEMBL5696444", "about": "(Nat Commun, 2017)", "key": {"[1]": {"system": "HCT-116", "experiment": "Induction of apoptosis in human HCT-116 cells assessed as viable cells at 0.1 uM incubated for > 6 hrs by annexin V/PI staining based analysis (Rvb=90.04%)", "format": "functional", "conditions": "read-out: Activity"}, "[2]": {"target": "Cyclin-dependent kinase 5/CDK5 activator 1 (Homo sapiens) (UniProt Q00535+Q15078)", "sequence (Q00535 whole entry)": "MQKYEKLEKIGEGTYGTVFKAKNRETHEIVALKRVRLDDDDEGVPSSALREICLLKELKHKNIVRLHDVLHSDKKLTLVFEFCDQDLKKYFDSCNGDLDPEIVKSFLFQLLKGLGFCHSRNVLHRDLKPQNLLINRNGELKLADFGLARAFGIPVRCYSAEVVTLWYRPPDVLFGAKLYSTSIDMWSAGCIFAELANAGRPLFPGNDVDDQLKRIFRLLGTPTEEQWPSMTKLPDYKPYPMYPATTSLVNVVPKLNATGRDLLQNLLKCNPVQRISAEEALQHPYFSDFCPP", "sequence (Q15078 99-307 partner limits assumed)": "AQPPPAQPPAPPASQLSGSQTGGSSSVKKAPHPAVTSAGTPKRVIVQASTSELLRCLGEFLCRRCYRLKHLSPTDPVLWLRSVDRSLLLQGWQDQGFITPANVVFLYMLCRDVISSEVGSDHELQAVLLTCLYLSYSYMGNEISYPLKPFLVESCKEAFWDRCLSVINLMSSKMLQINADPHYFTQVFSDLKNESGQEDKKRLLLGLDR", "experiment": "Inhibition of CDK5/p35 (unknown origin) at 100 nM in the presence of ATP by Kinome scan method relative to control", "format": "protein-complex assay"}, "[3]": {"target": "Dual specificity protein kinase CLK3 (Homo sapiens) (UniProt P49761)", "experiment": "Inhibition of CLK3 (unknown origin) in human HCT-116 cells assessed as increase in CLK3 protein level at 0.5 to 0.1 uM incubated for 6 hrs by immunoblot analysis", "format": "cell-based", "conditions": "dose 0.5-0.1 µM", "in_short": "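HCT116 cells were treated for 3 or 6 h and lysed in SDS sample buffer (Tris-HCl pH 6.8), then boiled for 5 min. Lysates were run on 5–15% or 4–12% gradient gels and transferred to nitrocellulose or PVDF. Blots were blocked in milk or BSA/TBS-T and probed overnight at 4 °C with anti-phospho-SR (1H4, 1/1000), anti-SR, anti-CLK1 or anti-CLK3 antibodies, with GAPDH as loading control.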"}, "[4]": {"target": "Homeodomain-interacting protein kinase 1 (Homo sapiens) (UniProt Q86Z02)", "sequence (Q86Z02 whole entry, looked up)": "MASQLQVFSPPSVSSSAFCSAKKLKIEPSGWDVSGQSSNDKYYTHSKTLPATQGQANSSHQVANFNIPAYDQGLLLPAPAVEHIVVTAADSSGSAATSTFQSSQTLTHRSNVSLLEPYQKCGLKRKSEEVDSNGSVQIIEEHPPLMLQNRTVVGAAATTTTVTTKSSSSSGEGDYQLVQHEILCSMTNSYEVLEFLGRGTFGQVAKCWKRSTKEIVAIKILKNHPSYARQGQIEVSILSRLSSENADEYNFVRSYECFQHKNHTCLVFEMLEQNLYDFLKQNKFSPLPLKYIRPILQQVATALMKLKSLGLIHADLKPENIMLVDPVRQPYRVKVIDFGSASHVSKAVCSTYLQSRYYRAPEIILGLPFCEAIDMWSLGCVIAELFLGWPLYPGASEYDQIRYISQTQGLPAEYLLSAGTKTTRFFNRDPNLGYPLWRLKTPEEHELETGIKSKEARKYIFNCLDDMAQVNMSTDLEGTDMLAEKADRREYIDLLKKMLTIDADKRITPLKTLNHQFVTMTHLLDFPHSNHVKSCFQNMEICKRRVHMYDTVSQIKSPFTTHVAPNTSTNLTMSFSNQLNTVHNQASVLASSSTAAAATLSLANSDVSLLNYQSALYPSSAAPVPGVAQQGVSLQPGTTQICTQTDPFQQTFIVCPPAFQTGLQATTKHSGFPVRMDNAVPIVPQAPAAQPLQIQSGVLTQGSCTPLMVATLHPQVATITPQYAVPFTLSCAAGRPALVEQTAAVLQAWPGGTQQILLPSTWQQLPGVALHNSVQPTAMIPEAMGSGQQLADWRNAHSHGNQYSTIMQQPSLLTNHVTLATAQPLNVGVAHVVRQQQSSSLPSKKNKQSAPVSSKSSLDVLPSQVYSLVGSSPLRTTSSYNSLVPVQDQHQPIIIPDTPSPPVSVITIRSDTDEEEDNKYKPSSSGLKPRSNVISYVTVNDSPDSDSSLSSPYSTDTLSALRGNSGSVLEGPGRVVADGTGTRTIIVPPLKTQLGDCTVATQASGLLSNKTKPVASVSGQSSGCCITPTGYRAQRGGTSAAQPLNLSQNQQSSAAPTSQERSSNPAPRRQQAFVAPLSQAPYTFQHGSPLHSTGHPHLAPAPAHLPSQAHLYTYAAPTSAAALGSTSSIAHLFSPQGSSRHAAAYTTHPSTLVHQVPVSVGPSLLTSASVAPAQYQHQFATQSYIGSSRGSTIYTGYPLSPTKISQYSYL", "experiment": "Inhibition of HIPK1 (unknown origin) at 1000 nM in the presence of ATP by Kinome scan method relative to control"}, "[5]": {"target": "Fibroblast growth factor receptor 1 (Homo sapiens) (UniProt P11362)", "experiment": "Inhibition of FGFR1 (unknown origin) at 1000 nM in the presence of ATP by Kinome scan method relative to control"}, "[6]": {"target": "Ribosomal protein S6 kinase beta-1 (Homo sapiens) (UniProt P23443)", "experiment": "Inhibition of RPS6KB1 (unknown origin) at 100 nM in the presence of ATP by Kinome scan method relative to control"}, "[7]": {"target": "Tyrosine-protein kinase receptor UFO (Homo sapiens) (UniProt P30530)", "experiment": "Inhibition of AXL (unknown origin) at 100 nM in the presence of ATP by Kinome scan method relative to control"}, "[8]": {"target": "T1, Cyclin-dependent kinase 1/cyclin B1 (Homo sapiens) (UniProt P06493+P14635)", "T1 sequence (P06493 whole entry, looked up)": "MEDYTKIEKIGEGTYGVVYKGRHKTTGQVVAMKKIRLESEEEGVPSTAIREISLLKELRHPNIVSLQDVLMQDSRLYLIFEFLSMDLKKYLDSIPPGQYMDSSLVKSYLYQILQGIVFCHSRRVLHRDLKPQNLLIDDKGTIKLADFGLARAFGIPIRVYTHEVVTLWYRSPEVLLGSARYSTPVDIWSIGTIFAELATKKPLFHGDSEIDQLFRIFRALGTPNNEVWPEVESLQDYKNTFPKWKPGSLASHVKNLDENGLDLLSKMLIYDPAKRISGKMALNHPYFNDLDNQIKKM", "T1 sequence (P14635 whole entry, looked up)": "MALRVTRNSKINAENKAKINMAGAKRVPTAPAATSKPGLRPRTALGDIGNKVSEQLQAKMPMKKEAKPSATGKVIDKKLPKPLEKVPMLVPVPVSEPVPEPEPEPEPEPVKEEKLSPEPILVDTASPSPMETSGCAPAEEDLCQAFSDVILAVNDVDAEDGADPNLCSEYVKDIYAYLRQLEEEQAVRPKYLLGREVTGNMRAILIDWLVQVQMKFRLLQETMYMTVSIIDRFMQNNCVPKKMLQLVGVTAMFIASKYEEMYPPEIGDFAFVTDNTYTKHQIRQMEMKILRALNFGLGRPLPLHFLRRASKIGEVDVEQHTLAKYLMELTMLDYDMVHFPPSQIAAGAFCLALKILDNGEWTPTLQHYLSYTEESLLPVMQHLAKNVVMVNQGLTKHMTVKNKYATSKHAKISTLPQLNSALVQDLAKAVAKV", "experiment": "Inhibition of CDK1/cyclin B (unknown origin) at 1000 nM in the presence of ATP by Kinome scan method relative to control", "format": "protein-complex assay"}, "[9]": {"target": "Ephrin type-A receptor 5 (Homo sapiens) (UniProt P54756)", "sequence (P54756 whole entry)": "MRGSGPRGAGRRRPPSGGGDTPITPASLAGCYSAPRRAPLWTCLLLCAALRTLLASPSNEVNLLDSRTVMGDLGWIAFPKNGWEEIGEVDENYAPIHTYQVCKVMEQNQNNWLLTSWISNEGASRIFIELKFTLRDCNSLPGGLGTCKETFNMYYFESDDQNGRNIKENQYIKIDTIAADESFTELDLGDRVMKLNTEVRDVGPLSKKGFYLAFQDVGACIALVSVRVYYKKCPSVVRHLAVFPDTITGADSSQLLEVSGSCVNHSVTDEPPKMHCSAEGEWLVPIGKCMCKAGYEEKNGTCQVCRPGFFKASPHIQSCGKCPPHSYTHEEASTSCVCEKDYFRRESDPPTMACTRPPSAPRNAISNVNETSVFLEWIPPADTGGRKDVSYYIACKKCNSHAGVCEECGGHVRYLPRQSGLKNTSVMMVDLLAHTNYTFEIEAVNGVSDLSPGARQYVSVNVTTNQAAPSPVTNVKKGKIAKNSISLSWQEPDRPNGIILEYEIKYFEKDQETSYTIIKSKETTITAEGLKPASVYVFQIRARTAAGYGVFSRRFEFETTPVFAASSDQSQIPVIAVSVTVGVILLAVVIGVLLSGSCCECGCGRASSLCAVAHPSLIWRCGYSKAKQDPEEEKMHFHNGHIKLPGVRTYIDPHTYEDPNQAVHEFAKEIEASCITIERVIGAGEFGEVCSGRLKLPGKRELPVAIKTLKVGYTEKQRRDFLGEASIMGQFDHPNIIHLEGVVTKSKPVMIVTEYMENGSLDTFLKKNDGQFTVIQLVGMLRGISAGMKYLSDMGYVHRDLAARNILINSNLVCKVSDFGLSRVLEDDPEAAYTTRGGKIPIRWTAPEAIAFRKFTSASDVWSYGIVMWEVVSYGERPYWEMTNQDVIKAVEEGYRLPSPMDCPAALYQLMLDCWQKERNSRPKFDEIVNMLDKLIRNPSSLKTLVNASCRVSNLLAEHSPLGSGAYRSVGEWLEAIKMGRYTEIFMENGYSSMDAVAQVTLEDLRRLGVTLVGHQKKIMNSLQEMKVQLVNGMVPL", "experiment": "Inhibition of EPHA5 (unknown origin) at 100 nM in the presence of ATP by Kinome scan method relative to control"}, "[10]": {"system": "HCT-116", "experiment": "Induction of apoptosis in human HCT-116 cells assessed as necrosis cells at 1 uM incubated for > 6 hrs by annexin V/PI staining based analysis (Rvb=0.55%)", "format": "functional"}, "[11]": {"system": "HCT-116", "experiment": "Induction of cell cycle arrest in human HCT-116 cells assessed as sub G0/G1 phase at 5 uM incubated for 6 hrs by flow cytometry analysis (Rvb=1.6%)", "format": "functional"}, "[12]": {"target": "Dual specificity tyrosine-phosphorylation-regulated kinase 4 (Homo sapiens) (UniProt Q9NR20)", "sequence (Q9NR20 whole entry)": "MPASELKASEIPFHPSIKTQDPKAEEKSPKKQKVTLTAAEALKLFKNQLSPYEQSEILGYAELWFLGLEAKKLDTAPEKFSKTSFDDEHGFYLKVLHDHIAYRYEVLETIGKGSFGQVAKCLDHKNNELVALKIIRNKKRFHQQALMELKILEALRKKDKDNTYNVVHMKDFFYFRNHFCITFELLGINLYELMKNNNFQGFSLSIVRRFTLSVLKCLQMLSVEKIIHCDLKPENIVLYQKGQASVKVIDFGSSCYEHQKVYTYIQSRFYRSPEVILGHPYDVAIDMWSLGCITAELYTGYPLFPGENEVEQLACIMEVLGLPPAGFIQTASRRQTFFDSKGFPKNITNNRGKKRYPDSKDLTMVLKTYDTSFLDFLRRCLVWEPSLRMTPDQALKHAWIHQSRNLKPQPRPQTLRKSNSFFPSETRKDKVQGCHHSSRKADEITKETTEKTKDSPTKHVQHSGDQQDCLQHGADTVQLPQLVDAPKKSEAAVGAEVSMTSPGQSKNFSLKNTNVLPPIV", "experiment": "Inhibition of DYRK4 (unknown origin) at 123 nM in the presence of ATP by Kinome scan method relative to control", "conditions": "time > 6.0 hrs"}, "[13]": {"target": "Inhibitor of nuclear factor kappa-B kinase subunit beta (Homo sapiens) (UniProt O14920)", "experiment": "Inhibition of IKBKB (unknown origin) at 1000 nM in the presence of ATP by Kinome scan method relative to control"}, "[14]": {"target": "T1, Cyclin-dependent kinase 1/cyclin B1 (Homo sapiens)", "experiment": "Inhibition of CDK1/cyclin B (unknown origin) at 100 nM in the presence of ATP by Kinome scan method relative to control", "format": "protein-complex assay"}, "[15]": {"target": "Dual specificity tyrosine-phosphorylation-regulated kinase 1A (Homo sapiens, UniProt Q13627)", "experiment": "Inhibition of DYRK1A (unknown origin) using ULight-MBP peptide as substrate incubated for 10 mins in presence of ATP incubated for 45 mins by LANCE Ultra kinase assay"}, "[16]": {"target": "Ephrin type-A receptor 5 (Homo sapiens) (UniProt P54756)", "experiment": "Inhibition of EPHA5 (unknown origin) at 1000 nM in the presence of ATP by Kinome scan method relative to control"}, "[17]": {"target": "Serine/threonine-protein kinase B-raf (Homo sapiens) (UniProt P15056)", "sequence (P15056 whole entry)": "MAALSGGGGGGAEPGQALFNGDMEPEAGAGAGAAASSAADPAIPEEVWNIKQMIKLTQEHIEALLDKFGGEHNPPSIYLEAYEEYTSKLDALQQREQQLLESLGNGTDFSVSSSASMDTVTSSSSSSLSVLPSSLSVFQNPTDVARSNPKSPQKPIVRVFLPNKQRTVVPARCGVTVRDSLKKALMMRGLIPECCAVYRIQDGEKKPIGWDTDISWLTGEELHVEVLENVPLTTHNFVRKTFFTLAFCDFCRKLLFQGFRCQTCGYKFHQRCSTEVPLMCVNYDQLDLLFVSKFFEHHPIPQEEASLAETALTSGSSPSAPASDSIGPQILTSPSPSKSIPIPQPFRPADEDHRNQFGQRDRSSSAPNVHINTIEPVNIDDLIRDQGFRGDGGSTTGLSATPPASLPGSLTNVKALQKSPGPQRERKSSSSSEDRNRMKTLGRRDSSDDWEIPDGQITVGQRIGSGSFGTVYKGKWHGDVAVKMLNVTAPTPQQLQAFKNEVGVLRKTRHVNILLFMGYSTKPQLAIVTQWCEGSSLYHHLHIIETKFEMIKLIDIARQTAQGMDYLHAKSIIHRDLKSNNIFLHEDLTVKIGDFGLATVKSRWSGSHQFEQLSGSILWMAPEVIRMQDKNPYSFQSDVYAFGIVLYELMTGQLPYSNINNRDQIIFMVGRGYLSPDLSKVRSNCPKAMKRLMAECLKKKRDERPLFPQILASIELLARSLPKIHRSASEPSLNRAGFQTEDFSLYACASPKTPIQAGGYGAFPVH", "experiment": "Inhibition of BRAF (unknown origin) at 100 nM in the presence of ATP by Kinome scan method relative to control"}, "[18]": {"target": "PI3-kinase p110-alpha/p85-alpha (Homo sapiens) (UniProt P27986+P42336)", "experiment": "Inhibition of PIK3CA/PIK3R1 (unknown origin) at 1000 nM in the presence of ATP by Kinome scan method relative to control", "format": "protein-complex assay"}, "[19]": {"target": "Serine/threonine-protein kinase pim-1 (Homo sapiens) (UniProt P11309)", "experiment": "Inhibition of PIM1 (unknown origin) at 100 nM in the presence of ATP by Kinome scan method relative to control"}, "[20]": {"target": "Proto-oncogene tyrosine-protein kinase Src (Homo sapiens) (UniProt P12931)", "experiment": "Inhibition of SRC (unknown origin) at 100 nM in the presence of ATP by Kinome scan method relative to control"}, "[21]": {"target": "Serine/threonine-protein kinase mTOR (Homo sapiens) (UniProt P42345)", "experiment": "Inhibition of FRAP1 (unknown origin) at 1000 nM in the presence of ATP by Kinome scan method relative to control"}, "[22]": {"system": "HCT-116", "experiment": "Induction of apoptosis in human HCT-116 cells assessed as early apoptosis at 10 uM incubated for > 6 hrs by annexin V/PI staining based analysis (Rvb=3.29%)", "format": "functional"}, "[23]": {"target": "Tyrosine-protein kinase JAK2 (Homo sapiens) (UniProt O60674)", "experiment": "Inhibition of JAK2 (unknown origin) at 100 nM in the presence of ATP by Kinome scan method relative to control"}, "[24]": {"system": "HCT-116", "experiment": "Induction of apoptosis in human HCT-116 cells assessed as early apoptosis at 5 uM incubated for > 6 hrs by annexin V/PI staining based analysis (Rvb=3.29%)", "format": "functional"}, "[25]": {"system": "HCT-116", "experiment": "Induction of cell cycle arrest in human HCT-116 cells assessed as sub G0/G1 phase at 0.5 uM incubated for 24 hrs by flow cytometry analysis (Rvb=2.5%)", "format": "functional"}, "[26]": {"target": "Serine/threonine-protein kinase Chk2 (Homo sapiens) (UniProt O96017)", "experiment": "Inhibition of CHEK2 (unknown origin) at 1000 nM in the presence of ATP by Kinome scan method relative to control"}, "[27]": {"target": "Aurora kinase A (Homo sapiens) (UniProt O14965)", "experiment": "Inhibition of AURKA (unknown origin) at 100 nM in the presence of ATP by Kinome scan method relative to control"}, "[28]": {"system": "HCT-116", "experiment": "Induction of apoptosis in human HCT-116 cells assessed as early apoptosis at 0.5 uM incubated for > 6 hrs by annexin V/PI staining based analysis (Rvb=3.29%)", "format": "functional"}, "[29]": {"target": "Dual specificity protein kinase CLK1 (Homo sapiens) (UniProt P49759)", "experiment": "Inhibition of CLK (unknown origin) in human HCT-116 cells assessed as decrease in SRSF6 phosphorylation level at 0.5 to 1.0 uM incubated for 6 hrs by immunoblot analysis", "format": "cell-based", "conditions": "dose 0.5-1 µM"}}, "note": "Active and inactive are the calls of the source. No cut-off for these calls is given here.", "data": [{"compound": "CN1CCN(C(=O)C(C)(C)c2ccc(C(=O)Nc3cn4cc(-c5ccncc5)ccc4n3)cc2)CC1", "note": "[T3-CLK]", "values": [{"measurement": "viability at 0.1 µM", "setting": "[1]", "value": 87.8, "unit": "%"}, {"measurement": "inhibition", "setting": "[2]", "value": 2, "unit": "%"}, {"measurement": "inhibition", "setting": "[3]", "value": "Active"}, {"measurement": "inhibition", "setting": "[4]", "value": 3, "unit": "%"}, {"measurement": "inhibition", "setting": "[5]", "value": 9, "unit": "%"}, {"measurement": "inhibition", "setting": "[6]", "value": 2, "unit": "%"}, {"measurement": "inhibition", "setting": "[7]", "value": -10, "unit": "%"}, {"measurement": "inhibition", "setting": "[8]", "value": 7, "unit": "%"}, {"measurement": "inhibition", "setting": "[9]", "value": -6, "unit": "%"}, {"measurement": "Activity", "setting": "[10]", "value": 0.73, "unit": "%"}, {"measurement": "Activity", "setting": "[11]", "value": 2.2, "unit": "%"}, {"measurement": "inhibition", "setting": "[12]", "value": -8, "unit": "%"}, {"measurement": "inhibition", "setting": "[13]", "value": -5, "unit": "%"}, {"measurement": "inhibition", "setting": "[14]", "value": 8, "unit": "%"}, {"measurement": "IC50", "setting": "[15]", "value": 260, "unit": "nM"}, {"measurement": "inhibition", "setting": "[16]", "value": -5, "unit": "%"}, {"measurement": "inhibition", "setting": "[17]", "value": 9, "unit": "%"}, {"measurement": "inhibition", "setting": "[18]", "value": 4, "unit": "%"}, {"measurement": "inhibition", "setting": "[19]", "value": 16, "unit": "%"}, {"measurement": "inhibition", "setting": "[20]", "value": 13, "unit": "%"}, {"measurement": "inhibition", "setting": "[21]", "value": -9, "unit": "%"}, {"measurement": "Activity", "setting": "[22]", "value": 3.7, "unit": "%"}, {"measurement": "inhibition", "setting": "[23]", "value": -7, "unit": "%"}, {"measurement": "Activity", "setting": "[24]", "value": 4.32, "unit": "%"}, {"measurement": "Activity", "setting": "[25]", "value": 13.1, "unit": "%"}, {"measurement": "inhibition", "setting": "[26]", "value": 24, "unit": "%"}, {"measurement": "inhibition", "setting": "[27]", "value": 5, "unit": "%"}, {"measurement": "Activity", "setting": "[28]", "value": 3.04, "unit": "%"}, {"measurement": "inhibition", "setting": "[29]", "value": "Active"}]}]}
